Assay results pooled from the literature.
Target: Muscarinic acetylcholine receptor M5 (CHRM5, Homo sapiens, UniProt P08912)
Concentration: 10 µM
One construct used (P08912 1-532): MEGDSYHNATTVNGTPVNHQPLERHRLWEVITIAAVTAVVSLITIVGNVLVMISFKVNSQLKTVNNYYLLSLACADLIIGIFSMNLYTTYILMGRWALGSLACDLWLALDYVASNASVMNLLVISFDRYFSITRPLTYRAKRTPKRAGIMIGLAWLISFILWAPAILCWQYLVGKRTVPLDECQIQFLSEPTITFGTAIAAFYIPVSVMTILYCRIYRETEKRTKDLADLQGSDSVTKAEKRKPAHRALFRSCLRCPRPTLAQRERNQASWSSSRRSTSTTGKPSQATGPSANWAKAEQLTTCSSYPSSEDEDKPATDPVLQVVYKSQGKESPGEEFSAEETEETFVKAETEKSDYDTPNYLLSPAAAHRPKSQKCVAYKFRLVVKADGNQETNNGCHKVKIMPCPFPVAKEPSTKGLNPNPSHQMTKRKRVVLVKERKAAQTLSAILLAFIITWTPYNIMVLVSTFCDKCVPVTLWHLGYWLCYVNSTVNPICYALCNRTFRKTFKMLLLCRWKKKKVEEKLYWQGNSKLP

SMILES | read-out | technique | inhibition [%]
N#Cc1cc(Cn2c(N3CCCC3)nc3ccccc32)ccc1F | ligand displacement | – | 10.9
CN(C(=O)n1cnc(-c2ccc[n+]([O-])c2)c1)C1CCCCC1 | cell-free assay | – | 8.59
CO[C@@H](C)c1c(Nc2ccc([C@H](N(C)C(=O)C3CCS(=O)(=O)CC3)C(F)(F)F)cc2)cnc2cc(Cl)nn12 | ligand displacement | – | 14.6
O=C(c1ccc(Cl)cc1)N(Cc1ccccc1)C1CCCCC1 | cell-free assay | – | -9.6
CCN(CC)c1ccc(C2Nc3ccc(C(=O)c4ccccc4)cc3NC3=C2C(=O)CC(C)(C)C3)cc1 (centres unmarked) | ligand displacement | radioligand | 20
CCCNc1nc2ccccc2n1Cc1ccc(Cl)cc1 | ligand displacement | – | 14.5
COc1cc(NC(C)=O)c(Cl)cc1C(=O)Nc1nccs1 | cell-free assay | – | -6.1
CNC(=N)NCCC[C@H](NC(=O)[C@H](CC(C)C)NC(=O)NNC(=O)[C@H](Cc1ccccc1)NC(=O)[C@H](CO)NC(=O)[C@H](CC(N)=O)NC(=O)[C@@H](Cc1ccncc1)NC(=O)[C@H](N)Cc1ccc(O)cc1)C(=O)N[C@@H](Cc1ccccc1)C(N)=O | ligand displacement | – | 14.9
